Test results from ChEMBL document CHEMBL4428062, “Human Toll-like Receptor (TLR) 8-Specific Agonistic Activity in Substituted Pyrimidine-2,4-diamines” (J Med Chem, 2016).
Calls of active or inactive are those of the source. The rule behind the calls is not given here.

Columns and labels:
[1] = molecular target: T1, Toll-like receptor 8 (Homo sapiens, UniProt Q9NR97); test: Agonist activity at TLR8 in human PBMC assessed as increase in TNF-alpha production after 16 hrs by immunoassay
T1 sequence (Q9NR97 whole entry): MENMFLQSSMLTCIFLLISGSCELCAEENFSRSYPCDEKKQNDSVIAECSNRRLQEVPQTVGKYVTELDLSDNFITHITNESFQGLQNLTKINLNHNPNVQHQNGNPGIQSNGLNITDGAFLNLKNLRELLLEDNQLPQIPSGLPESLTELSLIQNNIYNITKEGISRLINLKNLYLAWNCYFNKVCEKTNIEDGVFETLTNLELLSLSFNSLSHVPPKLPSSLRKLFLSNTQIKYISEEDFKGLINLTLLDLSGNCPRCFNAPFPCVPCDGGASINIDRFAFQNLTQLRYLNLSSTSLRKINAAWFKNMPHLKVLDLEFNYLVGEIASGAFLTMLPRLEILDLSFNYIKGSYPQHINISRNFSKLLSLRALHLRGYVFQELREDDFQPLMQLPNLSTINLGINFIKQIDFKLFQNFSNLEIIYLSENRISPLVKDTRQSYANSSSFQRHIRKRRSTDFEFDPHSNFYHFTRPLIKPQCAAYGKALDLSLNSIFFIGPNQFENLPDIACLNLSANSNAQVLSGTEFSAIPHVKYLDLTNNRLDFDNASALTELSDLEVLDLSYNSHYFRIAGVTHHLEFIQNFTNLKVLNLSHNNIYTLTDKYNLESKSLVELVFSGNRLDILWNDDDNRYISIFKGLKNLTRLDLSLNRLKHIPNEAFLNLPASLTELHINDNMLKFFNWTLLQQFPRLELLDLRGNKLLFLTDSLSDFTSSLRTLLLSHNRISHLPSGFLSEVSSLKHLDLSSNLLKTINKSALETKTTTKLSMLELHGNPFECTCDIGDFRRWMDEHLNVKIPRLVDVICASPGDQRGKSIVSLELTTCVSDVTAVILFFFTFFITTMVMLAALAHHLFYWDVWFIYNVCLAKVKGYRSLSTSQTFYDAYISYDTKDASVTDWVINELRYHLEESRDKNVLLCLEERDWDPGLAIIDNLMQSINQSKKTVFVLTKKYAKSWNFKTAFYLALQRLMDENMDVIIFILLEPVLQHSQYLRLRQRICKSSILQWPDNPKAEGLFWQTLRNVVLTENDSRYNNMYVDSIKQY
Summary of the method: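 Freshly isolated human PBMC from venipuncture blood (informed consent), 10^5 cells/well, stimulated 16 h with graded concentrations of compound. Supernatants collected by centrifugation and cytokines quantified in duplicate with a multiplexed cytokine/chemokine magnetic bead array.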

[2] = molecular target: Toll-like receptor 5 (Homo sapiens) (UniProt O60602); test: Agonist activity at human TLR5 expressed in HEK293 cells assessed as induction of NF-kappaB activity by secreted alkaline phosphatase reporter gene assay; assay type: cell-based
Summary of the method: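 HEK293 reporter lines stably co-transfected with the respective human TLR and an NF-κB/AP-1-driven secreted alkaline phosphatase gene, kept in selection medium. About 10^5 cells/ml were incubated with graded concentrations of stimuli. Supernatant sAP was read spectrophotometrically at 620 nm using a chromogenic substrate in detection medium. EC50 was taken as the arithmetic mean of quadruplicate samples.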

Chain of Toll-like receptor 5 (Homo sapiens) (O60602 whole entry): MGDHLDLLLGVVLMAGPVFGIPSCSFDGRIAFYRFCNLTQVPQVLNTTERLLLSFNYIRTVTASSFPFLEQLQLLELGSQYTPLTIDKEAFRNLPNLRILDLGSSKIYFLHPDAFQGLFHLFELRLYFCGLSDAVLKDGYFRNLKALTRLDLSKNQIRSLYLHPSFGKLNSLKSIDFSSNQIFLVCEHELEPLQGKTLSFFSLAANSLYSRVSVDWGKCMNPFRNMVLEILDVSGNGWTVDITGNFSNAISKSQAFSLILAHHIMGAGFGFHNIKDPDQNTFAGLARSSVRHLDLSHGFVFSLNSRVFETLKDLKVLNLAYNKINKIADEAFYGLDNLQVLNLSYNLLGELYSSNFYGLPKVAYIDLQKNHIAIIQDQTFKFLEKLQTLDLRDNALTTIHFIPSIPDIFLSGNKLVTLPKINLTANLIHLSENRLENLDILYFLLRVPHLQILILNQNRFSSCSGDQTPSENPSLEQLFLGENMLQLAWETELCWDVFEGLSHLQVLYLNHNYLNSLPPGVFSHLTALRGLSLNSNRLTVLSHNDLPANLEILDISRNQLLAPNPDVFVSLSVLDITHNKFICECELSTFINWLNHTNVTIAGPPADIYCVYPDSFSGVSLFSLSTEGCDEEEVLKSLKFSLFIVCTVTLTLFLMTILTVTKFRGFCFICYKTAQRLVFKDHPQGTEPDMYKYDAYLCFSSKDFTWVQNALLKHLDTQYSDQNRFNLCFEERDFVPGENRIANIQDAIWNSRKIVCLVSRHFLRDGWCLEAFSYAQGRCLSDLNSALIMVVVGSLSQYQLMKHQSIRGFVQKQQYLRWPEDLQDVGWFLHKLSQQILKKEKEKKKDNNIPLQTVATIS

SMILES	EC50 [1]	Activity [2]
CCCCNc1nc(N)nc(C)c1CCCCN	9.26 µM	inactive
CCCCCn1c(N)nc2c(C)cccc21		inactive
CCCCNc1cc(-c2ccccc2)nc(N)n1		inactive
CCCCNc1nc(N)nc(C)c1I		inactive
CCCCNc1nc(N)nc(-c2ccccc2)c1CCCCN		inactive
